This is an account of results in ChEMBL document CHEMBL1122522, “Conformationally restricted retinoids” (1984).

For orientation: inhibition means the share of the control response that was lost under treatment.

The target in experiment [1] is T1, Ornithine decarboxylase (Mus musculus) (UniProt P00860).
T1 sequence (whole entry): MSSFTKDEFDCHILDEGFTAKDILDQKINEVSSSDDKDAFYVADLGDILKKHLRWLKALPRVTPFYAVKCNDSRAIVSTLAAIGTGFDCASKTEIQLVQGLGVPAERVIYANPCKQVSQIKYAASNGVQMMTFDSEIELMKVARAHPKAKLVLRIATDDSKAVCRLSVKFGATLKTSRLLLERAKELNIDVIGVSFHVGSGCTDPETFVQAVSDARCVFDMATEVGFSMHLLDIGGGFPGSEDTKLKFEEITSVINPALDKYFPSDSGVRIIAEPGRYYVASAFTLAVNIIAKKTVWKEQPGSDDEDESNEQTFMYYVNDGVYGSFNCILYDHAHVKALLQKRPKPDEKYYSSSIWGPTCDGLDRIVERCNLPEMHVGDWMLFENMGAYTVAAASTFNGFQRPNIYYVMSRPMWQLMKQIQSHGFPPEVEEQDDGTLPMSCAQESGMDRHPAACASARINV
In words: Inhibition of the induction of ornithine decarboxylase in mouse epidermis by the tumor promoter 12-O-tetradecanoylphorbol-13-acetate (ODC) at dose 1.7 nmol.

Experiment [2] relates to Cricetinae gen. sp. Description: Activity of compound the was expressed as ratio of active hamster tracheal organ cultures(TOC) to the total cultures at 10e-10 M concentration; 4/15. It is filed as functional, Cricetulus griseus, Trachea. To be noted: at 0.0001 µM.
For experiment [3], the system named is Cricetinae gen. sp. In words: Activity of compound the was expressed as ratio of active hamster tracheal organ cultures(TOC) to the total cultures at 10e-9 M concentration; 14/15. The class given is functional, Cricetulus griseus, Trachea. As to conditions: at 0.001 µM.
Experiment [4] concerns Cricetinae gen. sp. Description: Activity of compound the was expressed as ratio of active hamster tracheal organ cultures(TOC) to the total cultures at 10e-8 M concentration; 7/7. The class given is functional, Cricetulus griseus, Trachea. To be noted: at 0.01 µM.
Experiment [5] has as its target T1, Ornithine decarboxylase (Mus musculus). In words: TInhibition of the induction of ornithine decarboxylase in mouse epidermis by the tumor promoter 12-O-tetradecanoylphorbol-13-acetate (ODC) at dose 17 nmol.
Experiment [6] has as its system Cricetinae gen. sp. Description: Molarity required to effect reversal of keratinization in 50% of cultures. The class given is functional, Cricetulus griseus.
The test system of experiment [7] is Cricetinae gen. sp. Description: Activity of compound the was expressed as ratio of active hamster tracheal organ cultures(TOC) to the total cultures at 10e-11 M concentration; 1/8. The class given is functional, Cricetulus griseus, Trachea. To be noted: at 10 pM.
Experiment [8] is described as follows: Percent survivors at dose 200 umol/kg day. The class given is functional, Mus musculus. The method, boiled down:
(§1)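 Adult female Swiss mice (20–25 g) had chow and water ad libitum. The retinoid was homogenized as a suspension in aqueous 8% Cremophor EL plus 10% propylene glycol. It was given ip as 10 weekday injections over 14 days. Controls received vehicle alone. Survivors were weighed on days 1, 5, 10 and 15, and dates of death were recorded. Survival was scored at days 8 and 15.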

For experiment [9], the system named is Cricetinae gen. sp. Description: Activity of compound the was expressed as ratio of active hamster tracheal organ cultures(TOC) to the total cultures at 10e-9 M concentration; 7/7. It is filed as functional, Cricetulus griseus, Trachea. The procedure, abridged: (§2)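 Tracheal organ cultures came from vitamin A-deficient hamsters. Each culture was scored for reversal of keratinization and reported as active cultures out of total cultures at each retinoid concentration tested (10⁻⁸ to 10⁻¹² M). The protocol followed earlier published methods.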

For experiment [10], the species on record is Mus musculus. In words: Percent decrease in average number of papillomas 17 at dose. The class given is functional. The method, boiled down: (§3)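 Female Charles River CD-1 mice, 8 weeks old, in random groups of 25–30, were shaved 2 days before initiation with 200 nmol DMBA in acetone on the back. From 2 weeks on, 8.5 nmol TPA was applied twice weekly for 20 weeks. Retinoid in 0.2 mL acetone, or acetone alone for controls, was given 1 h before each TPA dose. Papillomas were counted weekly, and mean papillomas per mouse were compared with controls at 20 weeks.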

Experiment [11] concerns the target T1, Ornithine decarboxylase (Mus musculus). In words: TInhibition of the induction of ornithine decarboxylase in mouse epidermis by the tumor promoter 12-O-tetradecanoylphorbol-13-acetate (ODC) at dose 1.7 nmol.
For experiment [12], the species on record is Mus musculus. In words: Percent decrease in average number of papillomas 170 at dose. It is filed as functional. The procedure, abridged:
as §3

For experiment [13], the species on record is Mus musculus. In words: Tested for relative activity in a 20-week anti-papilloma experiment in female CD-1 mice at dose 17 nmol. It is filed as functional. The method, boiled down: as §3
Experiment [14] is described as follows: Mortality range in days at dose 300 umol/kg day; 14-15. The class given is functional, Mus musculus. The method, boiled down: as §1
Experiment [15] can be described thus: Percent survivors at dose 100 umol/kg day. The class given is functional, Mus musculus. The procedure, abridged: as §1
The test system of experiment [16] is Cricetinae gen. sp. In words: Activity of compound the was expressed as ratio of active hamster tracheal organ cultures(TOC) to the total cultures at 10e-10 M concentration; 12/14. The class given is functional, Cricetulus griseus, Trachea. The method, boiled down:
as §2

A short description of experiment [17]: Mortality range in days at dose 600 umol/kg day; 9-10. It is filed as functional, Mus musculus. The method, boiled down:
as §1

A short description of experiment [18]: Percent survivors at dose 30 umol/kg day. The class given is functional, Mus musculus. The procedure, abridged:
as §1

Experiment [19] can be described thus: Percent survivors at dose 600 umol/kg day. It is filed as functional, Mus musculus. The procedure, abridged: as §1
Experiment [20] is filed under the species Mus musculus. Description: Tested for relative activity in a 20-week anti-papilloma experiment in female CD-1 mice at dose 170 nmol. The class given is functional. The method, boiled down: as §3
Experiment [21] addresses T1, Ornithine decarboxylase (Mus musculus). In words: Inhibition of the induction of ornithine decarboxylase in mouse epidermis by the tumor promoter 12-O-tetradecanoylphorbol-13-acetate (ODC)) at dose 17 nmol.
Experiment [22] in a line: Percent survivors at dose 300 umol/kg day. It is filed as functional, Mus musculus. The procedure, abridged: as §1
Experiment [23] deals with Cricetinae gen. sp. In words: Activity of compound the was expressed as ratio of active hamster tracheal organ cultures(TOC) to the total cultures at 10e-9 M concentration. It is filed as functional, Cricetulus griseus, Trachea. The method, boiled down:
as §2

Experiment [24] concerns Cricetinae gen. sp. Description: Activity of compound the was expressed as ratio of active hamster tracheal organ cultures(TOC) to the total cultures at 10e-10 M concentration. The class given is functional, Cricetulus griseus, Trachea. The method, boiled down: as §2
Experiment [25] has as its target T1, Ornithine decarboxylase (Mus musculus). Description: Inhibition of the induction of ornithine decarboxylase in mouse epidermis by the tumor promoter 12-O-tetradecanoylphorbol-13-acetate (ODC) at dose 17 nmol.
Experiment [26] concerns Cricetinae gen. sp. Description: Activity of compound the was expressed as ratio of active hamster tracheal organ cultures(TOC) to the total cultures at 10e-8 M concentration. It is filed as functional, Cricetulus griseus, Trachea. The procedure, abridged: as §2
The subject of experiment [27] is Cricetinae gen. sp. In words: Activity of compound the was expressed as ratio of active hamster tracheal organ cultures(TOC) to the total cultures at 10e-8 M concentration; 8/8. The class given is functional, Cricetulus griseus, Trachea. The method, boiled down: as §2
Experiment [28] addresses T1, Ornithine decarboxylase (Mus musculus). Description: Inhibition of the induction of ornithine decarboxylase in mouse epidermis by the tumor promoter 12-O-tetradecanoylphorbol-13-acetate (ODC) at dose 17 nmol * p<0.05.
For experiment [29], the system named is Cricetinae gen. sp. In words: Activity of compound the was expressed as ratio of active hamster tracheal organ cultures(TOC) to the total cultures at 10e-10 M concentration; 3/14. It is filed as functional, Cricetulus griseus, Trachea. The method, boiled down: as §2
Experiment [30] relates to Cricetinae gen. sp. In words: Activity of compound the was expressed as ratio of active hamster tracheal organ cultures(TOC) to the total cultures at 10e-9 M concentration; 8/14. It is filed as functional, Cricetulus griseus, Trachea. The method, boiled down: as §2
Experiment [31] concerns the target T1, Ornithine decarboxylase (Mus musculus). Description: Inhibition of the induction of ornithine decarboxylase in mouse epidermis by the tumor promoter 12-O-tetradecanoylphorbol-13-acetate (ODC) at dose 1.7 nmol * p<0.02.

Turning to `CC1=C(CC/C(C)=C/c2ccc(C(=O)O)cc2)C(C)(C)CCC1`, the values for the inhibition in experiment [1] and in experiment [5] were 45% and 83%, respectively. Further, the Activity was found to be 4 active cultures in experiment [2], 14 active cultures in experiment [3], 7% in [4] and 1 active cultures in [7]. For the same compound, in [6], the ED50 came out at 3e-10.
As to `C/C(=C\c1ccc(C(=O)O)cc1)c1ccc2c(c1)C(C)(C)CCS2`, the “Survivors at day 8” value in [8], in experiment [15], in experiment [19] and in experiment [22] was 100% each time. Also, the Activity in experiment [9] turned out to be 100%; in experiment [13], 53%; in [16] it was 12%; in experiment [4], 7%; in experiment [20], 38%. Moreover, the Decrease was determined as 93.4% in experiment [10] and 93.6% in experiment [12]. For the same compound, the results for the inhibition in [11] and in [21] were 68% and 85%, respectively. Besides, the Mortality range in [14] stood at 15 days; in experiment [17], 10 days. Besides, the “Survivors at day 15” value in experiment [15] is on record as 100%; in experiment [18], 100%; in experiment [19], 0%; in experiment [22] it was 80%. For the same compound, in experiment [6], the ED50 is listed as 5e-11.
As for `CC1=C(c2ccc(-c3ccc(C(=O)O)cc3)cc2)C(C)(C)CCC1`, the inhibition in experiment [1] was found to be 34%; in [25] it was 55%. The Activity in experiment [23] came to 2%; in [24] it was 2%; in experiment [26] it was 7%. Besides, the ED50 in experiment [6] is reported as 3e-09.
As to `C/C(=C\c1ccc(C(=O)O)cc1)c1ccc2c(c1)C1CCC2C1` (centres undefined), the Activity was determined as 8% in [27], 3% in experiment [29] and 57% in experiment [30]. The inhibition amounted to 69% in [28] and 33% in experiment [31]. Besides, the ED50 in experiment [6] worked out at 6e-10.
